Test results reported in article PMC4530630 (Molecular cell, 2015).

Assays:
[1] = test system: PC3 human prostate cells stably expressing GFP-LC3; experiment: GFP-LC3 puncta high-throughput microscopy in PC3 cells; assay type: cell-based; settings: 1 μM for 4 hours, control siRNA cells
How it was run: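 GFP-LC3 PC3 cells were used for a focused RNAi screen of kinases. 48 hours after siRNA transfection, cells received 1 μM of the catalytic mTOR inhibitors AZD8055 or INK128 for 4 hours. GFP-LC3 puncta were then imaged, with nuclei counterstained by DAPI. Results were reported as mean puncta number with standard deviation for each siRNA and drug treatment.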

[2] = test system: A549 human lung cancer cells; experiment: PE-AnnexinV FACS apoptosis in A549 cells; assay type: cell-based
How it was run: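 A549 human lung cancer cells received AZD8055 (1 μM) or DMSO together with increasing doses of test compound for 72 hours. Cells were then collected, stained with PE-AnnexinV and quantified by FACS. Read-out was the percentage of AnnexinV-positive cells, taken as cells actively undergoing apoptosis.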

[3] = test system: panel of 456 purified human kinases; experiment: DiscoveRx KINOMEscan competition-binding assay; settings: tested at 10 μM
A549 cells = experiment: Cyto-ID autophagy dye imaging in A549 cells; assay type: cell-based, human; settings: 5 μM 6965 for 2 hours, then 4 μM AZD8055 for 24 hours
How it was run: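 A549 cells were pretreated with or without test compound (5 μM) for 2 hours, then exposed to the catalytic mTOR inhibitor AZD8055 (4 μM) for 24 hours. Autophagic vacuoles were stained with the Cyto-ID autophagy detection kit and nuclei with DAPI. Read-out was immunofluorescence imaging.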

[4] = test system: endogenous FAK, AMPK, mTOR, Akt, or Erk signaling; experiment: immunoblot of endogenous growth pathway signaling in wild-type MEFs; assay type: cell-based, mouse; settings: 10 μM
How it was run: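 Wild-type and Ulk1/Ulk2 double-knockout MEFs were given fresh DMEM with 10% FBS containing 1 μM INK128, 1 μM AZD8055 or DMSO, or EBSS starvation medium, with or without 10 μM test compound. Endogenous signaling was assessed by immunoblotting. Endogenous ULK1 activity was monitored with a phospho-specific antibody to Atg13 Ser318.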

CC(C)n1nc(-c2ccc3oc(N)nc3c2)c2c(N)ncnc21 [INK128]
induction in GFP-LC3 puncta formation [1]: 2 fold

COc1ccc(-c2ccc3c(N4CCOC[C@@H]4C)nc(N4CCOC[C@@H]4C)nc3n2)cc1CO [AZD8055, reference compound]
induction in GFP-LC3 puncta formation [1]: 2 fold
apoptotic (AnnexinV-positive) cells ([2]; AZD8055 (1 μM) alone, 72 hours): 7%

CNC(=O)c1ccccc1Oc1nc(Nc2cc(OC)c(OC)c(OC)c2)ncc1Br [SBI-0206965]
apoptotic (AnnexinV-positive) cells ([2]; 5 μM 6965 in the absence of AZD8055, 72 hours): 10%
number of kinases inhibited >95% [3]: 10 out of 456
effect on AZD8055-induced autophagy (Cyto-ID dye accumulation) (A549 cells): strongly suppressed
effect on endogenous FAK, AMPK, mTOR, Akt, or Erk signaling [4]: did not impair
